Assay outcomes from PubChem BioAssay.
Shown are actives, neighbours in structure and some others; about 1.9% of the full set was active somewhere.
MBD2 inh: inhibitors of human MBD2 binding to methylated oligonucleotide | TR-FRET | inhibition, % at 4.4 µM | 370,000 compounds, 0.31% hits | AID 686964; in the data active = inhibition above about 13%
TDP2 inh: blocks human TDP2 phosphodiesterase activity. O95551. recombinant TDP2, T5PNP hydrolysis, p-nitrophenol absorbance 415 nm. inhibition, % at 12.8 µM. 370,000 compounds, 0.34% hits;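 active = inhibition above the mean of all tested compounds plus 3 SD, set per campaign, cut at about 25% in these data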;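 also: 0% = DMSO with enzyme and 100% = buffer with substrate but no TDP2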
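System: recombinant human TDP2 / Amount: 120 nM TDP2 per well / Also added: 5 mM T5PNP chromogenic substrate / Doses: 12.8 µM single point, 1% DMSO / Incubation: 2 h at 37 °C / Detection: p-Nitrophenol epi absorbance / Evaluation: % inhibition relative to enzyme-containing and enzyme-free wells / Repeats: singlicate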
UHRF1 MBD2 ctr: human UHRF1 methylated DNA binding inhibitors. UHRF1 binding to methylated oligo, TR-FRET. inhibition, % at 4.4 µM. Q96T88. 370,000 compounds, 0.75% hits; in the data active = inhibition above about 21%;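 also: UHRF1 SRA domain binding a hemimethylated CpG hairpin DNA probe; 0% = median of test compound wells and 100% = reference inhibitor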
LEDGF integ inh: blocks HIV-1 LEDGF/p75-dependent DNA integration. TR-FRET IN-LEDGF/p75 DNA integration, Eu/Cy5. inhibition, % at 3.7 µM. 370,000 compounds, 0.64% hits. AID 743269;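 active = inhibition above the screen-wide mean plus 3 SD, cut at about 13% in these data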;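 also: signal is the Cy5 over europium emission ratio at 671 and 618 nm; 0% = plate median of compound wells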
Rin1-Abl PPI inh: human Rin1-Abl interaction inhibition; P00519+Q13671; TR-FRET Rin1/Abl binding, biochemical; inhibition, % at 7.35 µM; 360,000 compounds, 0.4% hits; in the data active = inhibition above about 5%, passing the limit was not always enough
Target sequence (P00519 whole entry, looked up): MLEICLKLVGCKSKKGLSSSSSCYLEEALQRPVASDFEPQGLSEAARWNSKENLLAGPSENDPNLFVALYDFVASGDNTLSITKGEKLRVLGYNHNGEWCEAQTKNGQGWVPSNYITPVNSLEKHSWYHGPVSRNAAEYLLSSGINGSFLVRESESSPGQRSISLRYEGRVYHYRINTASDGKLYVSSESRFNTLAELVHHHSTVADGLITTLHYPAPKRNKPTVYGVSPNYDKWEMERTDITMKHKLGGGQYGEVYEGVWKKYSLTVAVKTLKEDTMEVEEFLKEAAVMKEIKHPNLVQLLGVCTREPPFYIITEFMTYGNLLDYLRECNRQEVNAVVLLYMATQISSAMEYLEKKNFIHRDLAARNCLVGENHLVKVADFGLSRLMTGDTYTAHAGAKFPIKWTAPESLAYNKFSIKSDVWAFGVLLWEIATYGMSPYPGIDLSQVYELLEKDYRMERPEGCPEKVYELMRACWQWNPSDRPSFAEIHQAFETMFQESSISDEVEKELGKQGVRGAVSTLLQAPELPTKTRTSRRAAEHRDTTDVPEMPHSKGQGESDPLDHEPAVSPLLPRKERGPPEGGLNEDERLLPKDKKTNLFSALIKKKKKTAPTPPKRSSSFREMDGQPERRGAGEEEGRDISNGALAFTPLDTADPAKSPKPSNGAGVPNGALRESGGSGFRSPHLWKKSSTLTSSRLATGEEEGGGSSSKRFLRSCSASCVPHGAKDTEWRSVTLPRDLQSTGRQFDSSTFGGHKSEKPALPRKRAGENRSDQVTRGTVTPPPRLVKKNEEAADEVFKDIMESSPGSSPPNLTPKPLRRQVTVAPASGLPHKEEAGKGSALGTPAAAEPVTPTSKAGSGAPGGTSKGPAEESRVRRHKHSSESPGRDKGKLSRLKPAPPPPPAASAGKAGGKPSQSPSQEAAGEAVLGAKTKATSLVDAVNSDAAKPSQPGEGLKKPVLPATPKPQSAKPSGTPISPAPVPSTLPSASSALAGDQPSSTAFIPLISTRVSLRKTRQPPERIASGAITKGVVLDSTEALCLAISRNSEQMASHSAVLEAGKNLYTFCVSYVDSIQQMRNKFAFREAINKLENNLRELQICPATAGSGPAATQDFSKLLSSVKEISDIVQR
Target sequence (Q13671 whole entry, looked up): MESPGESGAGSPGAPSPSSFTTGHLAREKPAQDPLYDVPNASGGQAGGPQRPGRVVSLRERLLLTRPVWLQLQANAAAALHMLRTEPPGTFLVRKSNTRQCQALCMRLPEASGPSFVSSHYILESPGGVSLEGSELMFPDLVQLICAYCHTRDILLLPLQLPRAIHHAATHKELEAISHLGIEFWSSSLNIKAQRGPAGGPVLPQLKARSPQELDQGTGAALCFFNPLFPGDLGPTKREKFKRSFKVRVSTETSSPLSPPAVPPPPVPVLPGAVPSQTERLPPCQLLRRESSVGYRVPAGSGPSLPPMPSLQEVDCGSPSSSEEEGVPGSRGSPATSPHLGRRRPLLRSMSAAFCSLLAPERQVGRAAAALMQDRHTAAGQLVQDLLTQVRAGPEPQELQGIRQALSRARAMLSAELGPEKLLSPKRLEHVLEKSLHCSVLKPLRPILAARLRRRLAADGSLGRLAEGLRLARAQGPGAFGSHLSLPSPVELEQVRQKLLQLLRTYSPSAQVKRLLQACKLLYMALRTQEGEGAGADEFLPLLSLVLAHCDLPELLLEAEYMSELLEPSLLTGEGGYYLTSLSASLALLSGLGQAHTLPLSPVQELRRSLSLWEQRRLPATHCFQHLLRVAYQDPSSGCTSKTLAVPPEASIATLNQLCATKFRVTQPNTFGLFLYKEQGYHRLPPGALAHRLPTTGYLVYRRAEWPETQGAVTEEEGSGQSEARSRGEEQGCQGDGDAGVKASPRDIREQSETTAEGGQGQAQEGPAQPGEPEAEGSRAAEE
TDP2 inh conf: confirmation of human TDP2 inhibitors; AID 743263; recombinant human TDP2, absorbance read-out; inhibition, % at 12.8 µM; 1,100 compounds, 22% hits; shares compounds with TDP2 inh; in the data active = inhibition above about 25%;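 also: 0% = vehicle with enzyme and 100% = no enzyme buffer only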
Starred values were filed as active, the others as inactive; nt = not tested or not shown.

SMILES	MBD2 inh	TDP2 inh	UHRF1 MBD2 ctr	LEDGF integ inh	Rin1-Abl PPI inh	TDP2 inh conf
COc1cc(/C=C/c2[nH]c(=O)[nH]c(=O)c2[N+](=O)[O-])cc([N+](=O)[O-])c1O	-19	31*	-5	2	2	11
COc1ccc(-c2c(Cc3ccccc3)nc(NC(=O)c3ccccc3)n2C)cc1	3	7	0	13	nt	nt
CCc1ccc(OCCOCCN2CCN(C)CC2)cc1	-1	32*	-1	4	3	20
COc1ccc(C2=NN(C(=O)CCC(=O)O)C(c3ccc(OC)c(OC)c3)C2)cc1 (configuration not stated)	3	25*	0	3	-1	8
COc1ccc(S[C@]2(C(=O)N3CCN(C(C)=O)CC3)CC(=O)N[C@@H]2c2ccc(OC)cc2)cc1	-3	-4	0	-2	nt	nt
Oc1cc(Br)ccc1C=Nc1ccc(N2CCCCC2)cc1	-3	19	-1	6	3	nt
CC(=O)Nc1ccc(CN2CCCN(C)CC2)cc1	2	27*	-1	1	-1	-2
COc1ccc(NC(=O)/C(C#N)=C/c2ccc(-c3ccccc3C(=O)O)o2)cc1	-1	-23	-5	2	-1	nt
CS(=O)(=O)c1nc(S(=O)(=O)c2ccc(Cl)cc2)c(NCCCN2CCOCC2)s1	2	27*	-3	2	0	1
CCN(CC)c1cc2c(c3c1ccn3C)C1CCC2O1 (configuration not stated)	-4	13	-3	-1	1	nt
N#CC(C#N)=C1NC(N)=C(C#N)C(c2ccccc2)=C1C#N	9	32*	7	1	-32	29*
COc1ccc(NC(=O)CSc2nnc(-c3cc(C)[nH]n3)n2N)cc1OC	2	30*	-1	-3	-1	-7
Cc1[nH]c2ccccc2c1C(=O)CN1C(=O)C(=O)N(C2CCCC2)C1=O	-4	26*	1	1	0	4
O=C(NC(N1CCOCC1)C(Cl)(Cl)Cl)c1ccccc1Cl (configuration not stated)	2	27*	1	-3	3	8
CC1=NN(c2ccccc2)C(=O)/C1=C\c1ccc(Br)s1	2	52*	0	5	0	28*
COC(=O)[C@]12C[C@H](CC(=O)N3CCN(C(=O)C4CC4)CC3)C(=O)N(Cc3cccc4ccccc34)C1=C[C@H](COCc1ccccc1)O[C@@H]2C	0	-18	1	4	nt	nt
Cc1ccc(C2CC(=O)C=C(NCC(C)C)C2)cc1 (configuration not stated)	-2	6	0	-2	0	nt
Cc1ccc(CNCCCn2cnc3c(OCc4ccccc4)ncnc32)o1	3	-14	-3	2	-4	nt
COc1ccc(/C=C2\CC3(OC(=O)c4ccccc4)CCCN2C3)cc1 (configuration not stated)	-3	-10	4	3	nt	nt
CCCCn1[nH]c(-c2ccccc2)cc1=O	2	47*	-4	7	-4	10
CCCCNc1cc(NC(C)=O)cc2cc(OC)c(OC)cc12	-3	30*	-2	-4	-6	29*
Cc1ccccc1N1CC(C(=O)Nc2ccc(S(=O)(=O)N3CCOCC3)cc2)CC1=O (configuration not stated)	-6	15	-2	1	1	nt
Cc1cccc(NC(=O)CSc2nnc(-c3cccnc3)n2Cc2ccco2)c1C	4	6	-2	-2	nt	nt
CN(C)CCNc1ccc2ncn3c4ccc(O)cc4c(=O)c1c23	1	31*	-67	8	-62	10
O=C(Nc1ccc2nc3n(c(=O)c2c1)CCCCC3)c1c(F)ccc([N+](=O)[O-])c1F	3	25*	-2	17*	1	38*
SMILES	MBD2 inh	TDP2 inh	UHRF1 MBD2 ctr	LEDGF integ inh	Rin1-Abl PPI inh	TDP2 inh conf
COC(=O)[C@]12C[C@H](CC(=O)NCc3ccc(OC)c(OC)c3)C(=O)N(CCC3=CCCCC3)C1=C[C@H](C(C)C)O[C@@H]2C1CC1	0	-5	-3	1	nt	nt
COc1ccc(N2CC(NS(=O)(=O)c3cccnc3)CC2=O)cc1 (configuration not stated)	-5	-4	-4	0	1	nt
C=CCn1c(NS(=O)(=O)c2ccccc2)c(S(=O)(=O)c2ccc(C)cc2)c2nc3ccccc3nc21	-1	37*	3	5	1	39*
Cc1ccc(NC(=O)COCC(=O)Nc2ccc(C)cc2)cc1	0	-3	-3	7	-1	nt
COc1ccc(N(C)C(=O)c2onc3c2CCCC3)cc1	-5	7	1	-2	-1	nt
CCOC(=O)N1CCN(C2=C(NS(=O)(=O)c3ccc(NC(C)=O)cc3)C(=O)c3ccccc3C2=O)CC1	-8	28*	-2	6	1	24
C[C@@]12C(=O)N(c3cccc(Cl)c3)C(=O)N1[C@H](c1ccc(Cl)cc1)[C@@H]1C(=O)N(C3CCCCC3)C(=O)[C@@H]12	-2	-7	2	0	1	nt
Cc1cccc2c(N)c3c(nc12)CCCC3 (tested in a mixture with another compound)	-3	5	4	0	0	nt
O=C(CSc1nc2ccccc2nc1N1CCOCC1)N1CCN(c2cccc(C(F)(F)F)c2)CC1	1	5	0	0	nt	nt
O=[N+]([O-])c1ccc2c(c1)nnn2-c1ccccc1	-3	24*	-3	-2	-1	5
O=C(NN=Cc1c(O)ccc2ccccc12)c1ccc2c(c1)OCO2	6	-4	-1	0	1	nt
C#CCOCCOCCOCCNc1nc(N2CCN(C(=O)CCCCCCCCCCNC(=O)[C@H](CCCCN)n3cc(CCCC(=O)O)nn3)CC2)nc(N2CCN(C(=O)CCCCCCCCCCNC(=O)[C@H](CCCCN)n3cc(CCCC(=O)O)nn3)CC2)n1	nt	nt	nt	nt	1	nt
COc1ccc(C)cc1NC(=S)NN1CCN(C)CC1	4	29*	1	-4	4	1
CC(c1nc2scc(-c3ccccc3)c2c(=O)[nH]1)N1CCN(CC(=O)NC2CC2)CC1 (configuration not stated)	3	32*	-4	-2	1	1
Cc1nn(CCO)c(N)c1C1(O)C(=O)Nc2c(Cl)cc(Cl)cc21 (configuration not stated)	-8	28*	-3	1	-2	1
COc1ccc(S[C@]2(C(=O)N3CCCC3)CC(=O)N[C@@H]2c2ccc(OC)cc2)cc1	1	0	0	2	nt	nt
O=S1(=O)c2ccc(Br)cc2OC[C@@H](Cc2ccccc2)N1Cc1cn(CCC2OCCCO2)nn1	-3	8	-1	-2	nt	nt
COc1ccc(Cn2c(N)c(C#N)c3nc4ccccc4nc32)cc1	-3	37*	0	8	1	-1
CCCCCCn1c(=O)[nH]c2nc3cc(N)c(C)cc3nc2c1=O	-13	1	-51	0	-18	nt
COc1ccc(CC(=O)N/N=C(/C)CC(=O)N(C)c2ccccc2)cc1	-5	25*	-7	0	0	5
